# ChEMBL document CHEMBL4152188, “Design, synthesis and biological evaluation of C(4) substituted monobactams as antibacterial agents against multidrug-resistant Gram-negative bacteria” (Eur J Med Chem, 2018)
# Assays:
# Assay type in all cases: functional
# Escherichia coli [1] = assay: Antibacterial activity against extended-spectrum beta-lactamase producing Escherichia coli isolate 212648 after 18 hrs by CLSI broth microdilution method; details: isolate 212648, 18 h
# Escherichia coli [2] = assay: Selectivity index, ratio of MIC for against extended-spectrum beta-lactamase producing Escherichia coli isolate 208687 to MIC for extended-spectrum beta-lactamase producing Escherichia coli isolate 208687 in presence of BPL
# Escherichia coli [3] = assay: Antibacterial activity against Escherichia coli isolate 210737 after 18 hrs by CLSI broth microdilution method; details: isolate 210737, 18 h
# Escherichia coli [4] = assay: Antibacterial activity against extended-spectrum beta-lactamase producing Escherichia coli isolate 208687 after 18 hrs by CLSI broth microdilution method; details: isolate 208687, 18 h
# Escherichia coli [5] = assay: Antibacterial activity against extended-spectrum beta-lactamase producing Escherichia coli isolate 208687 after 18 hrs in presence of BPL by CLSI broth microdilution method; details: isolate 208687, 18 h
# In short: (§1)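 CLSI broth microdilution against clinical isolates (ESBL E. coli, KPC-2 MDR K. pneumoniae, IMP-4 MDR P. aeruginosa; five per species). Iron limitation: Mueller-Hinton broth supplemented with 16 mg/liter 2,2'-bipyridyl to complex iron and induce iron uptake systems. Read-out: MIC.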
# Escherichia coli [6] = assay: Antibacterial activity against Escherichia coli isolate 210737 after 18 hrs in presence of BPL by CLSI broth microdilution method; details: isolate 210737, 18 h; in short: as §1
# Escherichia coli [7] = assay: Selectivity index, ratio of MIC for against Escherichia coli isolate 210737 to MIC for Escherichia coli isolate 210737 in presence of BPL
# Escherichia coli [8] = assay: Antibacterial activity against extended-spectrum beta-lactamase producing Escherichia coli isolate 212648 after 18 hrs in presence of BPL by CLSI broth microdilution method; details: isolate 212648, 18 h; in short: as §1
# Escherichia coli [9] = assay: Selectivity index, ratio of MIC for against extended-spectrum beta-lactamase producing Escherichia coli isolate 212648 to MIC for extended-spectrum beta-lactamase producing Escherichia coli isolate 212648 in presence of BPL
# Escherichia coli [10] = assay: Antibacterial activity against extended-spectrum beta-lactamase producing Escherichia coli isolate 209285 after 18 hrs by CLSI broth microdilution method; details: isolate 209285, 18 h
# Escherichia coli [11] = assay: Antibacterial activity against extended-spectrum beta-lactamase producing Escherichia coli isolate 209285 after 18 hrs in presence of BPL by CLSI broth microdilution method; details: isolate 209285, 18 h; in short: as §1
# Escherichia coli [12] = assay: Selectivity index, ratio of MIC for against extended-spectrum beta-lactamase producing Escherichia coli isolate 209285 to MIC for extended-spectrum beta-lactamase producing Escherichia coli isolate 209285 in presence of BPL
# Escherichia coli [13] = assay: Antibacterial activity against extended-spectrum beta-lactamase producing Escherichia coli isolate 106342 after 18 hrs by CLSI broth microdilution method; details: isolate 106342, 18 h
# Escherichia coli [14] = assay: Antibacterial activity against extended-spectrum beta-lactamase producing Escherichia coli isolate 106342 after 18 hrs in presence of BPL by CLSI broth microdilution method; details: isolate 106342, 18 h; in short: as §1
# Escherichia coli [15] = assay: Selectivity index, ratio of MIC for against extended-spectrum beta-lactamase producing Escherichia coli isolate 106342 to MIC for extended-spectrum beta-lactamase producing Escherichia coli isolate 106342 in presence of BPL
# Klebsiella pneumoniae [16] = assay: Antibacterial activity against KPC-2 producing Klebsiella pneumoniae isolate 212423 after 18 hrs by CLSI broth microdilution method; details: isolate 212423, 18 h
# Klebsiella pneumoniae [17] = assay: Antibacterial activity against KPC-2 producing Klebsiella pneumoniae isolate 212423 after 18 hrs in presence of BPL by CLSI broth microdilution method; details: isolate 212423, 18 h; in short: as §1
# Klebsiella pneumoniae [18] = assay: Selectivity index, ratio of MIC for against KPC-2 producing Klebsiella pneumoniae isolate 212423 to MIC for against KPC-2 producing Klebsiella pneumoniae isolate 212423 in presence of BPL
# Klebsiella pneumoniae [19] = assay: Antibacterial activity against KPC-2 producing Klebsiella pneumoniae isolate 209632 after 18 hrs by CLSI broth microdilution method; details: isolate 209632, 18 h
# Klebsiella pneumoniae [20] = assay: Antibacterial activity against KPC-2 producing Klebsiella pneumoniae isolate 209632 after 18 hrs in presence of BPL by CLSI broth microdilution method; details: isolate 209632, 18 h; in short: as §1
# Klebsiella pneumoniae [21] = assay: Selectivity index, ratio of MIC for against KPC-2 producing Klebsiella pneumoniae isolate 209632 to MIC for against KPC-2 producing Klebsiella pneumoniae isolate 209632 in presence of BPL
# Klebsiella pneumoniae [22] = assay: Antibacterial activity against KPC-2 producing Klebsiella pneumoniae isolate 209735 after 18 hrs by CLSI broth microdilution method; details: isolate 209735, 18 h
# Klebsiella pneumoniae [23] = assay: Antibacterial activity against KPC-2 producing Klebsiella pneumoniae isolate 209735 after 18 hrs in presence of BPL by CLSI broth microdilution method; details: isolate 209735, 18 h; in short: as §1
# Klebsiella pneumoniae [24] = assay: Selectivity index, ratio of MIC for against KPC-2 producing Klebsiella pneumoniae isolate 209735 to MIC for against KPC-2 producing Klebsiella pneumoniae isolate 209735 in presence of BPL
# Klebsiella pneumoniae [25] = assay: Antibacterial activity against KPC-2 producing Klebsiella pneumoniae isolate 212232 after 18 hrs by CLSI broth microdilution method; details: isolate 212232, 18 h
# Klebsiella pneumoniae [26] = assay: Antibacterial activity against KPC-2 producing Klebsiella pneumoniae isolate 212232 after 18 hrs in presence of BPL by CLSI broth microdilution method; details: isolate 212232, 18 h; in short: as §1
# Klebsiella pneumoniae [27] = assay: Selectivity index, ratio of MIC for against KPC-2 producing Klebsiella pneumoniae isolate 212232 to MIC for against KPC-2 producing Klebsiella pneumoniae isolate 212232 in presence of BPL
# Klebsiella pneumoniae [28] = assay: Antibacterial activity against KPC-2 producing Klebsiella pneumoniae isolate 212229 after 18 hrs by CLSI broth microdilution method; details: isolate 212229, 18 h
# Klebsiella pneumoniae [29] = assay: Antibacterial activity against KPC-2 producing Klebsiella pneumoniae isolate 212229 after 18 hrs in presence of BPL by CLSI broth microdilution method; details: isolate 212229, 18 h; in short: as §1
# Klebsiella pneumoniae [30] = assay: Selectivity index, ratio of MIC for against KPC-2 producing Klebsiella pneumoniae isolate 212229 to MIC for against KPC-2 producing Klebsiella pneumoniae isolate 212229 in presence of BPL
# Pseudomonas aeruginosa [31] = assay: Antibacterial activity against IMP-4 producing Pseudomonas aeruginosa isolate 212886 after 18 hrs by CLSI broth microdilution method; details: isolate 212886, 18 h
# Pseudomonas aeruginosa [32] = assay: Antibacterial activity against IMP-4 producing Pseudomonas aeruginosa isolate 212886 after 18 hrs in presence of BPL by CLSI broth microdilution method; details: isolate 212886, 18 h; in short: as §1
# Pseudomonas aeruginosa [33] = assay: Selectivity index, ratio of MIC for against IMP-4 producing Pseudomonas aeruginosa isolate 212886 to MIC for against IMP-4 producing Pseudomonas aeruginosa isolate 212886 in presence of BPL
# Pseudomonas aeruginosa [34] = assay: Antibacterial activity against IMP-4 producing Pseudomonas aeruginosa isolate 209471 after 18 hrs by CLSI broth microdilution method; details: isolate 209471, 18 h
# Pseudomonas aeruginosa [35] = assay: Antibacterial activity against IMP-4 producing Pseudomonas aeruginosa isolate 209471 after 18 hrs in presence of BPL by CLSI broth microdilution method; details: isolate 209471, 18 h; in short: as §1
# Pseudomonas aeruginosa [36] = assay: Selectivity index, ratio of MIC for against IMP-4 producing Pseudomonas aeruginosa isolate 209471 to MIC for against IMP-4 producing Pseudomonas aeruginosa isolate 209471 in presence of BPL
# Pseudomonas aeruginosa [37] = assay: Antibacterial activity against IMP-4 producing Pseudomonas aeruginosa isolate 208247 after 18 hrs by CLSI broth microdilution method; details: isolate 208247, 18 h
# Pseudomonas aeruginosa [38] = assay: Antibacterial activity against IMP-4 producing Pseudomonas aeruginosa isolate 208247 after 18 hrs in presence of BPL by CLSI broth microdilution method; details: isolate 208247, 18 h; in short: as §1
# Pseudomonas aeruginosa [39] = assay: Selectivity index, ratio of MIC for against IMP-4 producing Pseudomonas aeruginosa isolate 208247 to MIC for against IMP-4 producing Pseudomonas aeruginosa isolate 208247 in presence of BPL
# Pseudomonas aeruginosa [40] = assay: Antibacterial activity against IMP-4 producing Pseudomonas aeruginosa isolate 209321 after 18 hrs by CLSI broth microdilution method; details: isolate 209321, 18 h
# Pseudomonas aeruginosa [41] = assay: Antibacterial activity against IMP-4 producing Pseudomonas aeruginosa isolate 209321 after 18 hrs in presence of BPL by CLSI broth microdilution method; details: isolate 209321, 18 h; in short: as §1
# Pseudomonas aeruginosa [42] = assay: Selectivity index, ratio of MIC for against IMP-4 producing Pseudomonas aeruginosa isolate 209321 to MIC for against IMP-4 producing Pseudomonas aeruginosa isolate 209321 in presence of BPL
# Pseudomonas aeruginosa [43] = assay: Antibacterial activity against IMP-4 producing Pseudomonas aeruginosa isolate 207272 after 18 hrs by CLSI broth microdilution method; details: isolate 207272, 18 h
# Pseudomonas aeruginosa [44] = assay: Antibacterial activity against IMP-4 producing Pseudomonas aeruginosa isolate 207272 after 18 hrs in presence of BPL by CLSI broth microdilution method; details: isolate 207272, 18 h; in short: as §1
# Pseudomonas aeruginosa [45] = assay: Selectivity index, ratio of MIC for against IMP-4 producing Pseudomonas aeruginosa isolate 207272 to MIC for against IMP-4 producing Pseudomonas aeruginosa isolate 207272 in presence of BPL
smiles,measurement,setting,value
CC(C)C(O/N=C(\C(=O)NC1C(=O)N(S(=O)(=O)O)C12CCCC2)c1csc(N)n1)c1cc(=O)c(O)cn1O (stereo not given),MIC,Escherichia coli [1],4 µg/mL
same,Selectivity Index,Escherichia coli [2],2
same,MIC,Escherichia coli [3],0.5 µg/mL
same,MIC,Escherichia coli [4],1 µg/mL
same,MIC,Escherichia coli [5],0.5 µg/mL
same,MIC,Escherichia coli [6],0.25 µg/mL
same,Selectivity Index,Escherichia coli [7],2
same,MIC,Escherichia coli [8],1 µg/mL
same,Selectivity Index,Escherichia coli [9],4
same,MIC,Escherichia coli [10],1 µg/mL
same,MIC,Escherichia coli [11],0.5 µg/mL
same,Selectivity Index,Escherichia coli [12],2
same,MIC,Escherichia coli [13],2 µg/mL
same,MIC,Escherichia coli [14],0.5 µg/mL
same,Selectivity Index,Escherichia coli [15],4
same,MIC,Klebsiella pneumoniae [16],2 µg/mL
same,MIC,Klebsiella pneumoniae [17],1 µg/mL
same,Selectivity Index,Klebsiella pneumoniae [18],2
same,MIC,Klebsiella pneumoniae [19],8 µg/mL
same,MIC,Klebsiella pneumoniae [20],1 µg/mL
same,Selectivity Index,Klebsiella pneumoniae [21],8
same,MIC,Klebsiella pneumoniae [22],4 µg/mL
same,MIC,Klebsiella pneumoniae [23],1 µg/mL
same,Selectivity Index,Klebsiella pneumoniae [24],4
same,MIC,Klebsiella pneumoniae [25],4 µg/mL
same,MIC,Klebsiella pneumoniae [26],1 µg/mL
same,Selectivity Index,Klebsiella pneumoniae [27],4
same,MIC,Klebsiella pneumoniae [28],4 µg/mL
same,MIC,Klebsiella pneumoniae [29],1 µg/mL
same,Selectivity Index,Klebsiella pneumoniae [30],4
same,MIC,Pseudomonas aeruginosa [31],16 µg/mL
same,MIC,Pseudomonas aeruginosa [32],16 µg/mL
same,Selectivity Index,Pseudomonas aeruginosa [33],1
same,MIC,Pseudomonas aeruginosa [34],32 µg/mL
same,MIC,Pseudomonas aeruginosa [35],16 µg/mL
same,Selectivity Index,Pseudomonas aeruginosa [36],2
same,MIC,Pseudomonas aeruginosa [37],16 µg/mL
same,MIC,Pseudomonas aeruginosa [38],8 µg/mL
same,Selectivity Index,Pseudomonas aeruginosa [39],2
same,MIC,Pseudomonas aeruginosa [40],16 µg/mL
same,MIC,Pseudomonas aeruginosa [41],16 µg/mL
same,Selectivity Index,Pseudomonas aeruginosa [42],1
same,MIC,Pseudomonas aeruginosa [43],16 µg/mL
same,MIC,Pseudomonas aeruginosa [44],16 µg/mL
same,Selectivity Index,Pseudomonas aeruginosa [45],1
